This note sets out measurements from ChEMBL document CHEMBL1933026, “Synthesis and biological evaluation of molecular probes based on the 9-methylstreptimidone derivative DTCM-glutarimide” (Bioorg Med Chem Lett, 2012).

Data set [1] concerns RAW264.7. The experiment in a line: Inhibition of LPS-induced NF-kappaB activation in mouse RAW264.7 cells at 3 ug/ml treated 2 hrs before LPS challenge measured after 30 mins by electrophoretic mobility shift assay. Type of data set: cell-based. Put shortly:
(§1)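 RAW264.7 cells pretreated 2 h, then stimulated with LPS for 30 min. Nuclear extracts prepared by the Andrews–Faller method. 5 µg protein incubated 20 min at RT with poly(dI-dC) and a ³²P-labelled NF-κB oligonucleotide in Tris-HCl pH 7.0 buffer with NaCl, EDTA, DTT, glycerol and NP-40. Complexes resolved on a 4% native polyacrylamide gel in TBE.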
In general terms: Mobility shift assays separate free from complexed probe on a gel.

A short description of data set [2]: (§2) Cytotoxicity against LPS-induced mouse RAW264.7 cells treated 2 hrs before LPS challenge measured after 20 hrs by MTT assay. Format: cell-based. The settings on record: mouse, LPS-induced RAW264.7 cells; read-out: ED50. Put shortly:
(§3)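 RAW264.7 cells seeded at 1 × 10⁵ cells/ml and treated the next day with compound for 2 h, followed by LPS for 20 h. MTT solution then added and cells held 4 h at 37 °C in 5% CO₂. Viability read as absorbance at 570 nm.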

The subject of data set [3] is RAW264.7. The description is as §2. The following applies: Mus musculus, RAW264.7. Type of data set: cell-based. The procedure, abridged:
as §3

The test system of data set [4] is RAW264.7. The experiment in a line: Inhibition of LPS-induced NF-kappaB activation in mouse RAW264.7 cells at 10 ug/ml treated 2 hrs before LPS challenge measured after 30 mins by electrophoretic mobility shift assay. Format: cell-based. The procedure, abridged:
as §1

For data set [5], the system named is RAW264.7. The experiment in a line: Antiinflammatory activity in mouse RAW264.7 cells assessed as inhibition of LPS-induced iNOS expression at 1 to 10 ug/ml treated 2 hrs before LPS challenge measured after 24 hrs by Western blotting. Type of data set: functional, cell-based. The procedure, abridged: (§4)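 RAW264.7 cells in DMEM with 10% FBS. Incubated with or without compound for 2 h, then stimulated with LPS 1 µg/ml for 24 h. Total cell lysates analysed for iNOS protein by Western blotting.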
For orientation: In western blotting, separated proteins are transferred to a membrane and probed.

Data set [6] concerns RAW264.7. The experiment in a line: Antiinflammatory activity in mouse RAW264.7 cells assessed as inhibition of LPS-induced NO production treated for 2 hrs before LPS challenge measured after 20 hrs by Griess method. Format: functional, cell-based. The procedure, abridged: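 RAW264.7 macrophages grown in DMEM with 10% FBS, seeded at 1 × 10⁵ cells/ml and used next day. Pretreated with compound 2 h, then stimulated with LPS […] for 20 h. Nitrite in the medium read with Griess reagent.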

Data set [7] deals with RAW264.7. The experiment in a line: Antiinflammatory activity in mouse RAW264.7 cells assessed as inhibition of LPS-induced iNOS expression at 0.3 to 3 ug/ml treated 2 hrs before LPS challenge measured after 24 hrs by Western blotting. Format: functional, cell-based. Put shortly:
as §4

≈ marks a conversion by molar mass, not a printed value. Calls of active or inactive are those of the source. No cut-off for these calls is given here.

One may read the IC50 as the point on the concentration scale where inhibition reaches its midpoint. `[N-]=[N+]=Nc1ccc(C(=O)NCCCCCCCCCCCCSC(=O)CC2CC(=O)NC(=O)C2)cc1`: the inhibition result in the data set on RAW264.7 [1] and in the data set on RAW264.7 [4] was “inactive” in each case. In addition, the CC50 at 20 h in data set [2] was over 30 µg/mL. For the same compound, the results for the IC50 with RAW264.7 [3] and with RAW264.7 [6] were over 30 µg/mL and 4.5 µg/mL (≈ 8.73 µM), respectively. The inhibition result in the data set with RAW264.7 [5] was “Active”.

With `O=C(CCCC[C@@H]1SC[C@@H]2NC(=O)N[C@@H]21)NCCCCCCCCCCCCSC(=O)CC1CC(=O)NC(=O)C1`, the inhibition result in the data set on RAW264.7 [1] and in the data set on RAW264.7 [4] was “inactive” in each case. Moreover, in data set [2], the CC50 at 20 h is over 30 µg/mL. In addition, the IC50 in the data set on RAW264.7 [3] is over 30 µg/mL; with RAW264.7 [6] it was 5 µg/mL (≈ 8.38 µM). Moreover, the inhibition entry in the data set with RAW264.7 [5] is “Active”.

`O=C(CCCC[C@@H]1SC[C@@H]2NC(=O)N[C@@H]21)NCCCCCCCCCCCCNC(=O)CC1CC(=O)NC(=O)C1`: the CC50 at 20 h in data set [2] is over 30 µg/mL. For the same compound, the IC50 in the data set with RAW264.7 [6] was over 30 µg/mL.

In the case of `CCCCCCCCCCCCSC(=O)CC1CC(=O)NC(=O)C1`, the inhibition result in the data set on RAW264.7 [1] and in the data set with RAW264.7 [4] was “inactive” each time. The inhibition entry with RAW264.7 [7] was “Active”.

Turning to `O=C(CCCC[C@@H]1SC[C@@H]2NC(=O)N[C@@H]21)NCCSC(=O)CC1CC(=O)NC(=O)C1`, the CC50 at 20 h in data set [2] is over 30 µg/mL. Also, the IC50 in the data set on RAW264.7 [6] was over 30 µg/mL.
